Reference: ChEMBL document CHEMBL4689842, “EUbOPEN Chemogenomics Library wave 1” (2021)

Tested on: HEK-293T
Assay: Multiplex assay against HEK293T;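 as to Population Tubulin-Different-Phenotype (%): share of the cells with healthy nuclei that show this phenotype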
Format: toxicity, cell-based
Settings: human
Summary of the method: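 Hoechst33342, BioTracker Green Microtubule Cytoskeleton Dye, MitoTracker Red and Annexin V Alexa Fluor 680 were added to live cells at seeding, and imaging on a CQ1 microscope at 37°C and 5% CO2 followed compound addition. Gating by CellPathfinder machine learning separated cells into Hoechst high-intensity objects or normal cells, then normal cells into healthy, pyknosed or fragmented nuclei, then pyknosed cells into mitotic or apoptotic. Per cents of healthy-nucleus cells are reported for the tubulin, mitochondrial-mass and membrane-permeability phenotypes.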

[1] = 12 h, 1 µM, compound concentration 1 uM, replicate 1
[2] = 12 h, 1 µM, compound concentration 1 uM, replicate 2
[3] = 12 h, 10 µM, compound concentration 10 uM, replicate 1
[4] = 12 h, 10 µM, compound concentration 10 uM, replicate 2
[5] = 24 h, 1 µM, compound concentration 1 uM, replicate 1
[6] = 24 h, 1 µM, compound concentration 1 uM, replicate 2
[7] = 24 h, 10 µM, compound concentration 10 uM, replicate 1
[8] = 24 h, 10 µM, compound concentration 10 uM, replicate 2
[9] = 48 h, 1 µM, compound concentration 1 uM, replicate 1
[10] = 48 h, 1 µM, compound concentration 1 uM, replicate 2
[11] = 48 h, 10 µM, compound concentration 10 uM, replicate 1
[12] = 48 h, 10 µM, compound concentration 10 uM, replicate 2

In the case of `CN1CCC[C@@H]1CCO[C@](C)(c1ccccc1)c1ccc(Cl)cc1.O=C(O)/C=C/C(=O)O` [CLEMASTINE FUMARATE], the “Population Apoptotic (%)” value [1] is reported as 56%, the “Population Fragmented Nuclei (%)” value [1] is reported as 10% and the “Population Healthy Nuclei (%)” value [1] is reported as 23%. For the same compound, the “Population Hoechst High Intensity Objects (%)” value [1] was 9%, the “Population Membrane Permeable-Phenotype (%)” value [1] was 5% and the “Population Mitochondria Different-Phenotype (%)” value [1] was 96%. For the same compound, the “Population Mitotic Cells (%)” value [1] was 43%, the “Population Normal (%)” value [1] was 90% and the “Population Pyknosed Nuclei (%)” value [1] was 65%. The “Population Tubulin-Different-Phenotype (%)” value [1] was 78%, the “Total Cell Count” value [1] was 278 and the “Population Apoptotic (%)” value [2] was 25%. For the same compound, the “Population Fragmented Nuclei (%)” value [2] was 4%, the “Population Healthy Nuclei (%)” value [2] was 32% and the “Population Hoechst High Intensity Objects (%)” value [2] was 3%. The “Population Membrane Permeable-Phenotype (%)” value [2] was 13%, the “Population Mitochondria Different-Phenotype (%)” value [2] was 48% and the “Population Mitotic Cells (%)” value [2] was 75%. For the same compound, the “Population Normal (%)” value [2] was 96%, the “Population Pyknosed Nuclei (%)” value [2] was 62% and the “Population Tubulin-Different-Phenotype (%)” value [2] was 52%. For the same compound, the “Total Cell Count” value [2] was 217, the “Population Apoptotic (%)” value [3] was 92% and the “Population Fragmented Nuclei (%)” value [3] was 14%. For the same compound, the “Population Healthy Nuclei (%)” value [3] was 17%, the “Population Hoechst High Intensity Objects (%)” value [3] was 18% and the “Population Membrane Permeable-Phenotype (%)” value [3] was 6%. The “Population Mitochondria Different-Phenotype (%)” value [3] was 100%, the “Population Mitotic Cells (%)” value [3] was 7% and the “Population Normal (%)” value [3] was 81%. The “Population Pyknosed Nuclei (%)” value [3] was 67%, the “Population Tubulin-Different-Phenotype (%)” value [3] was 93% and the “Total Cell Count” value [3] was 209. The “Population Apoptotic (%)” value [4] was 85%, the “Population Fragmented Nuclei (%)” value [4] was 6% and the “Population Healthy Nuclei (%)” value [4] was 15%. The “Population Hoechst High Intensity Objects (%)” value [4] was 6%, the “Population Membrane Permeable-Phenotype (%)” value [4] was 4% and the “Population Mitochondria Different-Phenotype (%)” value [4] was 96%. The “Population Mitotic Cells (%)” value [4] was 14%, the “Population Normal (%)” value [4] was 93% and the “Population Pyknosed Nuclei (%)” value [4] was 78%. The “Population Tubulin-Different-Phenotype (%)” value [4] was 92%, the “Total Cell Count” value [4] was 172 and the “Population Apoptotic (%)” value [5] was 59%. For the same compound, the “Population Fragmented Nuclei (%)” value [5] was 12%, the “Population Healthy Nuclei (%)” value [5] was 18% and the “Population Hoechst High Intensity Objects (%)” value [5] was 21%. The “Population Membrane Permeable-Phenotype (%)” value [5] was 0%, the “Population Mitochondria Different-Phenotype (%)” value [5] was 95% and the “Population Mitotic Cells (%)” value [5] was 40%. For the same compound, the “Population Normal (%)” value [5] was 78%, the “Population Pyknosed Nuclei (%)” value [5] was 68% and the “Population Tubulin-Different-Phenotype (%)” value [5] was 63%. The “Total Cell Count” value [5] was 274, the “Population Apoptotic (%)” value [6] was 42% and the “Population Fragmented Nuclei (%)” value [6] was 7%. The “Population Healthy Nuclei (%)” value [6] was 60%, the “Population Hoechst High Intensity Objects (%)” value [6] was 1% and the “Population Membrane Permeable-Phenotype (%)” value [6] was 4%. The “Population Mitochondria Different-Phenotype (%)” value [6] was 56%, the “Population Mitotic Cells (%)” value [6] was 57% and the “Population Normal (%)” value [6] was 98%. For the same compound, the “Population Pyknosed Nuclei (%)” value [6] was 32%, the “Population Tubulin-Different-Phenotype (%)” value [6] was 60% and the “Total Cell Count” value [6] was 273. For the same compound, the “Population Fragmented Nuclei (%)” value [7] was 15%, the “Population Healthy Nuclei (%)” value [7] was 11% and the “Population Hoechst High Intensity Objects (%)” value [7] was 23%. The “Population Membrane Permeable-Phenotype (%)” value [7] was 0%, the “Population Mitochondria Different-Phenotype (%)” value [7] was 100% and the “Population Normal (%)” value [7] was 76%. For the same compound, the “Population Pyknosed Nuclei (%)” value [7] was 72%, the “Population Tubulin-Different-Phenotype (%)” value [7] was 94% and the “Total Cell Count” value [7] was 211. For the same compound, the “Population Apoptotic (%)” value [8] was 92%, the “Population Fragmented Nuclei (%)” value [8] was 4% and the “Population Healthy Nuclei (%)” value [8] was 20%. For the same compound, the “Population Hoechst High Intensity Objects (%)” value [8] was 6%, the “Population Membrane Permeable-Phenotype (%)” value [8] was 6% and the “Population Mitochondria Different-Phenotype (%)” value [8] was 93%. For the same compound, the “Population Mitotic Cells (%)” value [8] was 7%, the “Population Normal (%)” value [8] was 93% and the “Population Pyknosed Nuclei (%)” value [8] was 74%. For the same compound, the “Population Tubulin-Different-Phenotype (%)” value [8] was 93%, the “Total Cell Count” value [8] was 159 and the “Population Apoptotic (%)” value [9] was 66%. The “Population Fragmented Nuclei (%)” value [9] was 21%, the “Population Healthy Nuclei (%)” value [9] was 11% and the “Population Hoechst High Intensity Objects (%)” value [9] was 23%. For the same compound, the “Population Membrane Permeable-Phenotype (%)” value [9] was 4%, the “Population Mitochondria Different-Phenotype (%)” value [9] was 88% and the “Population Mitotic Cells (%)” value [9] was 33%. For the same compound, the “Population Normal (%)” value [9] was 76%, the “Population Pyknosed Nuclei (%)” value [9] was 66% and the “Population Tubulin-Different-Phenotype (%)” value [9] was 72%. For the same compound, the “Total Cell Count” value [9] was 276, the “Population Apoptotic (%)” value [10] was 21% and the “Population Fragmented Nuclei (%)” value [10] was 4%. The “Population Healthy Nuclei (%)” value [10] was 81%, the “Population Hoechst High Intensity Objects (%)” value [10] was 1% and the “Population Membrane Permeable-Phenotype (%)” value [10] was 5%. For the same compound, the “Population Mitochondria Different-Phenotype (%)” value [10] was 29%, the “Population Mitotic Cells (%)” value [10] was 78% and the “Population Normal (%)” value [10] was 98%. For the same compound, the “Population Pyknosed Nuclei (%)” value [10] was 13%, the “Population Tubulin-Different-Phenotype (%)” value [10] was 60% and the “Total Cell Count” value [10] was 406. For the same compound, the “Population Apoptotic (%)” value [11] was 86%, the “Population Fragmented Nuclei (%)” value [11] was 24% and the “Population Healthy Nuclei (%)” value [11] was 1%. For the same compound, the “Population Hoechst High Intensity Objects (%)” value [11] was 23%, the “Population Membrane Permeable-Phenotype (%)” value [11] was 0% and the “Population Mitochondria Different-Phenotype (%)” value [11] was 100%. For the same compound, the “Population Mitotic Cells (%)” value [11] was 13%, the “Population Normal (%)” value [11] was 76% and the “Population Pyknosed Nuclei (%)” value [11] was 73%. The “Population Tubulin-Different-Phenotype (%)” value [11] was 66%, the “Total Cell Count” value [11] was 230 and the “Population Apoptotic (%)” value [12] was 97%. The “Population Fragmented Nuclei (%)” value [12] was 14%, the “Population Healthy Nuclei (%)” value [12] was 15% and the “Population Hoechst High Intensity Objects (%)” value [12] was 8%. For the same compound, the “Population Membrane Permeable-Phenotype (%)” value [12] was 8%, the “Population Mitochondria Different-Phenotype (%)” value [12] was 83% and the “Population Mitotic Cells (%)” value [12] was 2%. The “Population Normal (%)” value [12] was 91%, the “Population Pyknosed Nuclei (%)” value [12] was 69% and the “Population Tubulin-Different-Phenotype (%)” value [12] was 75%. For the same compound, the “Total Cell Count” value [12] was 168.
